Active and inactive are the calls of the source. The calls are words filed in the database; no cut-off is given here.
What was measured:
[1] = test system: Mycobacterium tuberculosis; assay: Bactericidal activity against Mycobacterium bovis BCG ATCC 35734 assessed as reduction in membrane potential by measuring red to green fluorescent ratio at 100 uM measured at 3 hrs by DiOC2-dye based fluorescence assay; assay type: functional, organism-based; conditions: BCG str. ATCC 35743
[2] = test system: Mycobacterium tuberculosis; assay: Bactericidal activity against Mycobacterium bovis BCG ATCC 35734 assessed as suppression of reductive capacity by measuring decrease in formazan formation at 100 uM after 0.5 to 1 hr by MTT reduction assay; assay type: functional; parameters: scale not given: the % may be the effect or the level left
In short: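 BCG cultures exposed to 0.2–100 μM for 30 min and 1 h, then MTT added; formazan production read at 595 nm against drug-free basal absorbance; CCCP 100 μM reference; representative of two independent experiments.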

## N#CC(C#N)=NNc1cccc(Cl)c1 [CARBONYL CYANIDE M-CHLOROPHENYLHYDRAZONE]
[1]
  Activity: Active
[2]
  Activity: 50%
